High-throughput results (PubChem BioAssay)
IDH1 R132H inh: blocks human IDH1 R132H reductase activity | diaphorase/resazurin fluorescence, 60 min | hit rate 0.18% among 70,000 | inhibition, % at 10 µM; in the data active means inhibition above about 34%; inconclusive means no clear call, values can overlap the other calls; inactive means below about 11%;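 further: 0% = DMSO and 100% = no enzyme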
Target sequence (O75874 whole entry R132H): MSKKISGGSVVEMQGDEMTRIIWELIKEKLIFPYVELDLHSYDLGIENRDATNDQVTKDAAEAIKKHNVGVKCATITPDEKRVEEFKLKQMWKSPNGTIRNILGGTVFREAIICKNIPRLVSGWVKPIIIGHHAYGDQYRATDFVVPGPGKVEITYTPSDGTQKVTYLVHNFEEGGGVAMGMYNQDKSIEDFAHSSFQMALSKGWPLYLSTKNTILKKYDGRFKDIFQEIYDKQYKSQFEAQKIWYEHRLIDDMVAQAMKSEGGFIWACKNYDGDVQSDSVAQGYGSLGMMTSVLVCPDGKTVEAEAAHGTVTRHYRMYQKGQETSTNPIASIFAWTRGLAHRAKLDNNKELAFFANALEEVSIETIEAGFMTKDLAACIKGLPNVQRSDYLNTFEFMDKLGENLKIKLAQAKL
T cruzi growth-1: T. cruzi proliferation inhibition. T. cruzi beta-gal in NIH3T3, GalScreen luminescence, 90 h. inhibition, % at 8.34 µM. hit rate 5.9% among 77,000. AID 624255;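 active means mean inhibition above about 93%, with at least 55% of replicates each passing it, limit read from the data, passing the limit was not always enough; inconclusive means only one of those two conditions holds; inactive means neither condition holds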
KDM4C inh: inhibitors of human demethylase GASC-1 KDM4C | GST-KDM4C 2-372, H3K9me3 peptide, LANCE TR-FRET | Q9H3R0 | AID 720574 | hit rate 0.15% among 96,000 | inhibition, % at 12.5 µM;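 active means mean replicate inhibition above about 25%, with at least 55% of replicates also reaching it, limit read from the data, passing the limit was not always enough; inconclusive means only one of those two conditions met; inactive means neither condition met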
Target sequence (Q9H3R0 2-372 limits assumed): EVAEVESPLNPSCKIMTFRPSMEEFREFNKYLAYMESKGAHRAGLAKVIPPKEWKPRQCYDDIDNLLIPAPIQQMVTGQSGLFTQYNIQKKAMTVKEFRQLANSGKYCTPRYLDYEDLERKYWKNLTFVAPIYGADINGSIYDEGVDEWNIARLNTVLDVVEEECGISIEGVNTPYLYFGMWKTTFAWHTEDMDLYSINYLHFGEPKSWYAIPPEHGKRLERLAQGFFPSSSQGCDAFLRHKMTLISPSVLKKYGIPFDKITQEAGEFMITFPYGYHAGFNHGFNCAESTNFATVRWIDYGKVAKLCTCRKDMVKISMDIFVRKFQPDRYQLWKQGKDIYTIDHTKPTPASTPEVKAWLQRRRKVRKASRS
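Material: N-terminal GST-fused human GASC-1 (KDM4C) fragment, residues 2-372. Input: 10 nM enzyme. Incubation: enzyme reaction 30 min, then detection 60 min, both room temperature. Doses: one test concentration per compound. Read-out basis: inhibition from TR-FRET ratio decrease. Detection: LANCE TR-FRET, excitation 340 nm, emissions 618 and 671 nm.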
T cruzi growth-2: inhibitors of T. cruzi proliferation. AID 651739. shares compounds with T cruzi growth-1. inhibition, % at 8.35 µM. T. cruzi beta-gal in NIH3T3, GalScreen luminescence, 90 h. hit rate 72% among 5,600;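 active means mean replicate inhibition above about 95% and at least 55% of replicates individually reaching it, limit read from the data; inconclusive means only one of the two criteria is met; inactive means neither criterion is met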
T cruzi growth-3: Trypanosoma cruzi proliferation inhibition; T. cruzi beta-gal in NIH3T3, GalScreen luminescence, 90 h; AID 651740; inhibition, % at 2.09 µM; hit rate 21% among 5,600; shares compounds with T cruzi growth-1;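 active means mean inhibition above about 95%, with at least 55% of replicates also reaching it, limit read from the data; inconclusive means meets just one of the two conditions; inactive means meets neither condition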;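 further: plate controls were neutral control median for no effect and positive control median for full effect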
NIH3T3 tox: NIH/3T3 (mouse) viability loss. shares compounds with T cruzi growth-1. NIH/3T3 viability, CellTiter-Glo ATP luminescence, 90 h. AID 651742. cytotoxicity (signal decrease), % at 8.35 µM. hit rate 14% among 5,600;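 active means mean signal decrease across replicates above about 35% based on untreated-well scatter, with enough replicates individually passing, limit read from the data; inconclusive means no rule stated though some were filed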;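 further: 0% = median of neutral control wells and 100% = median of positive control wells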
3T3 cytotox 2: NIH/3T3 (mouse) viability loss. shares compounds with T cruzi growth-1. NIH/3T3 viability, CellTiter-Glo ATP luminescence, 90 h. inhibition, % at 24.9 µM. hit rate 56% among 5,600;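 active means mean loss of cell viability signal at or above a set limit, and enough replicates individually reaching it; inconclusive means meets only the mean limit or only the replicate share; inactive means meets neither condition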;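 further: 0% = median of neutral control wells and 100% = median of positive control wells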
The depositor's hits bear a star; ? = inconclusive; nt = no result given. The entries come from a sample that favours hits as a whole.

SMILES | IDH1 R132H inh | T cruzi growth-1 | KDM4C inh | T cruzi growth-2 | T cruzi growth-3 | NIH3T3 tox | 3T3 cytotox 2
COc1cccc(S(=O)(=O)N2CCCCN3[C@H](CO)[C@@H](c4ccc(-c5cncnc5)cc4)[C@H]3C2)c1 | nt | 53.7 | -0.6 | nt | nt | nt | nt
C[C@H](CO)N1C[C@H](C)[C@@H](CN(C)Cc2ccc(Oc3ccccc3)cc2)Oc2ccc(N(C)C)cc2CC1=O | -0.1 | 116.1* | 0.8 | 114.2* | 81.7 | 15.2 | 106.4*
O=C(N/N=C/c1cccc(Br)c1)c1ccccc1O | 0.1 | nt | nt | nt | nt | nt | nt
Cc1ccccc1-c1ccc([C@H]2[C@@H](CO)N3CCCCN(S(=O)(=O)c4cn(C)cn4)C[C@@H]23)cc1 | nt | 114.9* | 0.9 | 3.1 | -25.1 | 1.0 | 31.8*
C/C=C/c1ccc([C@H]2[C@@H](CO)N3CCCCN(C(=O)Nc4cc(F)ccc4F)C[C@H]23)cc1 | nt | 101.8* | 2.9 | 110.7* | 62.1 | 10.0 | 103.9*
O=C(CCCOc1ccc(Cl)cc1Cl)Nc1ccccc1[N+](=O)[O-] | 0.1 | nt | nt | nt | nt | nt | nt
CCC1=Nc2cc(C(=O)N(C)Cc3ccccc3)ccc2Sc2ccc(C)cc21 | -1.1 | nt | nt | nt | nt | nt | nt
O=C(Cn1cc(C(=O)c2ccccc2F)c2ccccc21)Nc1cccc(C(F)(F)F)c1 | 0.3 | nt | nt | nt | nt | nt | nt
Cc1cccc(NC(=O)C2CN(S(=O)(=O)c3ccccc3)CCN2S(=O)(=O)c2ccccc2)c1 (configuration not stated) | 0.0 | nt | nt | nt | nt | nt | nt
COc1ccc(NC(=O)Nc2ccc3c(c2)C(=O)N([C@@H](C)CO)C[C@@H](C)[C@H](CN(C)Cc2ccc(Cl)c(Cl)c2)OCCCC[C@@H](C)O3)cc1 | 2.3 | 125.5* | -0.6 | 99.7* | 116.9* | 20.3 | 30.6
C[C@H]1CN([C@@H](C)CO)C(=O)c2cc(-c3ccc(C#N)cc3)cnc2O[C@@H]1CN(C)C(=O)Nc1ccccc1 | -1.5 | 39.1 | -1.0 | nt | nt | nt | nt
COc1ccc(N(C(C)C(=O)Nc2ccc(Br)cc2F)S(C)(=O)=O)cc1 (configuration not stated) | -0.1 | nt | nt | nt | nt | nt | nt
O=C(Nc1ccc(C(F)(F)F)cc1)Nc1ccc2c(c1)[C@@H]1C[C@H](CC(=O)N3CCc4ccccc4C3)O[C@H](CO)[C@@H]1O2 | 0.0 | 118.6* | 1.2 | 91.6 | 122.4* | 8.1 | -9.5
CCC(=O)N1CCCCN2[C@@H](CO)[C@@H](c3ccc(-c4cccc(C#N)c4)cc3)[C@@H]2C1 | nt | 112.1* | 0.9 | 90.5 | 91.7 | 6.9 | 12.7
CCCNC(=O)N1[C@H](CO)[C@@H](c2ccccc2)[C@H]1CNC(=O)c1ccccc1 | nt | 47.9 | -6.4 | nt | nt | nt | nt
CCCC#Cc1ccc([C@@H]2[C@H](C#N)N(S(=O)(=O)c3cccc(F)c3)[C@H]2CO)cc1 | nt | 87.3 | -1.2 | nt | nt | nt | nt
C[C@@H]1CN([C@H](C)CO)S(=O)(=O)c2ccc(C#CCC3CCCC3)cc2O[C@@H]1CN(C)C(=O)CN(C)C | 0.4 | 98.3 | -1.7 | nt | nt | nt | nt
COc1ccc(NC(=O)Nc2ccc3c(c2)C(=O)N([C@@H](C)CO)C[C@@H](C)[C@H](CN(C)Cc2ccccc2)OCCCC[C@@H](C)O3)cc1 | -11.0 | 97.9* | -1.3 | 110.5* | 29.9 | -8.9 | 15.8
COc1ccccc1C#Cc1ccc([C@H]2[C@H]3CN(C(=O)C4CCCC4)CCCCN3[C@H]2CO)cc1 | nt | 114.3* | nt | 87.9 | 86.8 | 9.1 | 53.8*
COC(=O)c1ccccc1NC(=O)c1ccc(NC(=O)CSc2ccccc2)cc1 | 0.1 | nt | nt | nt | nt | nt | nt
O=C(C1CCOCC1)N1C[C@@H]2[C@H](c3ccccc31)[C@H](CO)N2C(=O)Cc1ccccc1 | nt | 7.8 | -3.3 | nt | nt | nt | nt
C[C@H](CO)N1C[C@H](C)[C@H](CN(C)C(=O)Nc2ccc3c(c2)OCO3)Oc2cc(C#Cc3cccnc3)ccc2S1(=O)=O | -9.7 | 101.3* | -1.8 | 48.0 | -11.9 | -2.9 | 8.2
COc1ccccc1-c1cnc2c(c1)C(=O)N([C@H](C)CO)C[C@@H](C)[C@@H](CN(C)Cc1cccc(F)c1)O2 | -1.9 | 46.8 | -1.3 | nt | nt | nt | nt
O=C(CSc1nnc2sc3ccccc3n12)Nc1c(Cl)cccc1Cl | -0.5 | nt | nt | nt | nt | nt | nt
CC(C)NC(=O)N(C)C[C@@H]1Oc2cc(-c3ccncc3)ccc2S(=O)(=O)N([C@H](C)CO)C[C@@H]1C | 2.9 | ? | 13.4 | 57.1 | 20.4 | 2.5 | 10.3
SMILES | IDH1 R132H inh | T cruzi growth-1 | KDM4C inh | T cruzi growth-2 | T cruzi growth-3 | NIH3T3 tox | 3T3 cytotox 2
CCN1[C@@H]2c3ccc(-c4ccccc4OC)c(=O)n3C[C@@H]2[C@@H](CO)[C@@H]1C(=O)NCc1ccccc1 | nt | 51.8 | 2.3 | nt | nt | nt | nt
Cc1cccc(S(=O)(=O)N2CC[C@@H]3[C@H]2c2cc(-c4ccccc4F)ccc2N(C)[C@H]3CO)c1 | nt | 42.9 | -14.6 | nt | nt | nt | nt
Cn1cnc(S(=O)(=O)N2CCCCN3[C@H](CO)[C@H](c4ccc(-c5cccc(F)c5)cc4)[C@H]3C2)c1 | nt | -22.6 | -2.0 | nt | nt | nt | nt
C[C@@H]1CCCCO[C@@H](CN(C)Cc2ccc3c(c2)OCO3)[C@@H](C)CN([C@@H](C)CO)C(=O)c2cc(NS(=O)(=O)c3ccc(F)cc3)ccc2O1 | nt | 114.6* | -0.1 | 101.8* | 49.8 | 25.5 | 93.6*
COc1ccc(NC(=O)N2CCCCN3[C@H](CO)[C@@H](c4ccc(C#Cc5ccccn5)cc4)[C@@H]3C2)cc1 | nt | ? | -1.8 | 111.2* | 92.2 | -3.2 | 13.5
CCn1c(SCc2nc3ccccc3c(=O)[nH]2)nnc1-c1cc2cccc(OC)c2o1 | -0.4 | nt | nt | nt | nt | nt | nt
C[C@@H]1CN([C@H](C)CO)C(=O)c2cc(N(C)C)ccc2O[C@@H](C)CCCCO[C@H]1CN(C)S(C)(=O)=O | nt | 21.9 | 10.1 | nt | nt | nt | nt
CO[C@@H](CN(C)C(=O)Nc1ccc(C(F)(F)F)cc1)[C@H](C)CN(Cc1ccccc1Cl)[C@@H](C)CO | -0.4 | 91.0 | 0.7 | nt | nt | nt | nt
Cc1cc(C)c(NC(=O)CSc2nnc(-c3ccc(F)cc3)n2C)c(C)c1 | 1.2 | nt | nt | nt | nt | nt | nt
COC(=O)C[C@@H]1CC[C@@H]2[C@@H](COc3ccc(NS(=O)(=O)c4cccc(F)c4)cc3C(=O)N2C)O1 | nt | 19.0 | 2.1 | nt | nt | nt | nt
CC(=O)N(C)C[C@H]1[C@H](c2ccc(-c3ccccc3)cc2)[C@@H](CO)N1C(=O)C1CC1 | nt | ? | 1.6 | 15.2 | -15.0 | 6.8 | 13.0
CN(C)C(=O)c1cccc(-c2ccc3c(c2)[C@H]2[C@H](CCN2C(=O)c2cccc(F)c2)[C@@H](CO)N3C)c1 | nt | 98.7* | 2.8 | 103.4* | 41.5 | 4.7 | 8.4
CCN1[C@H](C(=O)NCc2ccc(F)cc2)[C@@H](CO)[C@@H]2Cn3c(ccc(-c4ccccc4OC)c3=O)[C@@H]21 | nt | 103.7* | 1.3 | 69.2 | 18.4 | 16.6 | 3.5
COc1ccc(CN(C)C[C@@H]2OCCCC[C@@H](C)Oc3ccc(NS(=O)(=O)c4ccccc4)cc3C(=O)N([C@H](C)CO)C[C@@H]2C)cc1 | nt | -99.4 | 0.2 | nt | nt | nt | nt
O=C(CSc1nnc(-c2ccc(Br)cc2)o1)Nc1cccc(C(=O)N2CCOCC2)c1 | 0.1 | nt | nt | nt | nt | nt | nt
Cc1sc2ncnc(Nc3cccc(C(=O)O)c3)c2c1C | 0.2 | nt | nt | nt | nt | nt | nt
